Test results: ChEMBL document CHEMBL1158730, “Sesquiterpenoids from Pulicaria canariensis and their cytotoxic activities” (J Nat Prod, 2005)
Active and inactive are the calls of the source. The calls are words filed in the database; no cut-off is given here.

Key:
Assay type in all cases: functional, cell-based
HL-60 [1] = test: Cytotoxicity against human HL60 cells by MTT assay
How it was run: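 HL-60 cells grown in suspension in RPMI-1640 with 10% heat-inactivated FBS, penicillin 100 units/mL and streptomycin 100 μg/mL, at 37 °C in humidified 95% air/5% CO2. Density kept below 1 × 10^6 cells/mL. Viability read by MTT; IC50 (μM) given as mean ± spread.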

HL-60 [2] = test: Induction of apoptosis in human HL60 cells assessed as nuclear chromatin condensation by Hoechst 33258 based fluorescent microscopy
How it was run: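 HL-60 cells cultured 12 h without or with the indicated doses, then stained with Hoechst 33258. Condensed/fragmented chromatin scored by fluorescence microscopy as the percentage of apoptotic cells. Etoposide 10 μM as positive control. Points are the average (±SE) of triplicates from a representative experiment.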

HL-60 [3] = test: Induction of apoptosis in human HL60 cells assessed as accumulation […] at 30 uM after 12 hrs by flow cytometry
How it was run: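 HL-60 cells incubated at 30 μM for 12 h. DNA content analysed by flow cytometry to follow the diploid-to-hypodiploid shift and the cell-cycle phase distribution.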

HL-60 [4] = test: Induction of apoptosis in human HL60 cells assessed as activation of caspase 3 after 12 hrs
How it was run: (§1)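 HL-60 cells exposed to increasing concentrations for 12 h, then harvested. Cytosolic or total lysates assayed with colorimetric substrates, DEVD-pNA for caspase-3 and IETD-pNA for caspase-8. Activity expressed as x-fold over untreated control. A representative experiment run in duplicate.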

HL-60 [5] = test: Induction of apoptosis in human HL60 cells assessed as activation of caspase 8 at after 12 hrs; how it was run: as §1
HL-60 [6] = test: Induction of apoptosis in human HL60 cells assessed as cleavage of PARP-1 after 12 hrs by Western blot analysis
How it was run: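 HL-60 cells treated for 12 h at the indicated concentrations. Total lysates immunoblotted with a PARP-1 monoclonal antibody that detects the native 116 kDa and cleaved 85 kDa forms. Etoposide 10 μM served as positive control.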

Compound	IC50 (HL-60 [1]) [µM]	further results
CC(=O)OC/C1=C/CC[C@@]2(C)O[C@@H]2[C@@H](OC(C)=O)[C@@H](C(C)C)[C@H](OC(C)=O)C1	298	
CC(=O)O[C@@H]1/C=C(\C)CC[C@H]2O[C@@]2(C=O)C[C@@H](OC(C)=O)[C@@H]1C(C)C [PULICANARAL A]	115	
CC(=O)O[C@H]1[C@@H](C(C)C)[C@H](OC(C)=O)C[C@]2(C=O)O[C@@H]2CC[C@@]2(C)O[C@@H]12 [PULICANARAL B]	264	
C=C1CC[C@@H](C(C)C)[C@H]2[C@@H]1CC[C@@H]2C(=O)CO [PULIOPLOPANONE A]	242	
C=C1CC/C=C(/COC(C)=O)C[C@@H](OC(C)=O)[C@H](C(C)C)[C@H](OC(C)=O)C1=O [TRIACETOXY PULICANONE]	20	Activity (HL-60 [2]): Dose-dependent effect; Activity (HL-60 [3]): Active; Activity (HL-60 [4]): Active; Activity (HL-60 [5]): Active; Activity (HL-60 [6]): Active
